Screening data as filed in PubChem.
Only some compounds are listed: those with a hit (about 4.1% of all), similar ones and a draw of the others.
KCNQ1 pot = human KCNQ1 channel potentiation or activation; CHO-K1 KCNQ1, thallium flux FluxOR fluorescence; active compounds read high; B-score at 10 µM; actives 0.35% (n = 310,000); P51787;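 active = fluorescence ratio B-score, a plate-corrected score, at least three library SD, with initial intensity B-score within 5 SD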
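Schedule – 37 °C overnight plating, 90-min dark dye load, 20-min compound pretreatment · System – stable KCNQ1 CHO-K1 line · Probe or stimulus – thallium- and potassium-containing depolarizing buffer · Measured by – kinetic FluxOR fluorescence, 10 s baseline plus 110 s post-stimulus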
KCNQ1 block = inhibitors of human KCNQ1 potassium channel | CHO-K1 KCNQ1, FluxOR thallium flux fluorescence; active compounds read high | actives 1.3% (n = 310,000) | P51787 | B-score at 10 µM | AID 2642;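 active = compounds whose thallium flux B-score, printed positive for inhibition, exceeds three library SD while starting fluorescence stays within three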;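 also: channel opened by potassium depolarization with thallium stimulus after 20 min compound exposure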
KCNK3 block = human KCNK3 channel inhibition, primary screen. O14649. CHO-KCNK3 thallium flux, FluxOR fluorescence; active compounds read low. B-score at 10 µM. actives 0.84% (n = 340,000). AID 602410;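 active = B-score under library mean minus 4 SD, starting fluorescence ratio at most library mean plus 5 SD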;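 also: more negative B-score means stronger inhibition of thallium flux through KCNK3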
KCNK9 inh = blocks the human KCNK9 two-pore domain potassium channel; HEK293 KCNK9, FluxOR thallium flux fluorescence; active compounds read low; B-score at 10 µM; AID 488922; actives 1.2% (n = 310,000); Q9NPC2;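 active = ratio B-score over 3 SD below the library mean, with starting fluorescence within 5 SD of its mean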;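 also: negative B-score means less thallium flux so channel inhibition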
KCC2 mod = modulators of human KCC2 chloride dependent transport. Q9H2X9. KCC2 cells, thallium flux FluoZin-2 fluorescence. B-score of Tl+ flux slope (higher = more flux/activation; lower = inhibition) at 10 µM. actives 2.2% (n = 190,000). AID 1456;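 active = thallium flux slope and its plate-corrected score both differing from the plate sample mean at a set confidence after two filtering rounds, in either direction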;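 also: slope of fluorescence scaled to starting intensity during 10 to 20 s after thallium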
hERG protect = shields human hERG channel from block by proarrhythmic agents; actives 0.51% (n = 310,000); Q12809; AID 1511; activation (rescue from dofetilide block), less the hit threshold, % at 10 µM; CHO-hERG, FluxOR thallium flux, dofetilide IC70 present;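 active = activation above the mean of controls blocked by dofetilide plus 5 SD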;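 also: thallium influx through hERG after potassium depolarization seen as dye fluorescence rise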
Target sequence (Q12809 whole entry, looked up): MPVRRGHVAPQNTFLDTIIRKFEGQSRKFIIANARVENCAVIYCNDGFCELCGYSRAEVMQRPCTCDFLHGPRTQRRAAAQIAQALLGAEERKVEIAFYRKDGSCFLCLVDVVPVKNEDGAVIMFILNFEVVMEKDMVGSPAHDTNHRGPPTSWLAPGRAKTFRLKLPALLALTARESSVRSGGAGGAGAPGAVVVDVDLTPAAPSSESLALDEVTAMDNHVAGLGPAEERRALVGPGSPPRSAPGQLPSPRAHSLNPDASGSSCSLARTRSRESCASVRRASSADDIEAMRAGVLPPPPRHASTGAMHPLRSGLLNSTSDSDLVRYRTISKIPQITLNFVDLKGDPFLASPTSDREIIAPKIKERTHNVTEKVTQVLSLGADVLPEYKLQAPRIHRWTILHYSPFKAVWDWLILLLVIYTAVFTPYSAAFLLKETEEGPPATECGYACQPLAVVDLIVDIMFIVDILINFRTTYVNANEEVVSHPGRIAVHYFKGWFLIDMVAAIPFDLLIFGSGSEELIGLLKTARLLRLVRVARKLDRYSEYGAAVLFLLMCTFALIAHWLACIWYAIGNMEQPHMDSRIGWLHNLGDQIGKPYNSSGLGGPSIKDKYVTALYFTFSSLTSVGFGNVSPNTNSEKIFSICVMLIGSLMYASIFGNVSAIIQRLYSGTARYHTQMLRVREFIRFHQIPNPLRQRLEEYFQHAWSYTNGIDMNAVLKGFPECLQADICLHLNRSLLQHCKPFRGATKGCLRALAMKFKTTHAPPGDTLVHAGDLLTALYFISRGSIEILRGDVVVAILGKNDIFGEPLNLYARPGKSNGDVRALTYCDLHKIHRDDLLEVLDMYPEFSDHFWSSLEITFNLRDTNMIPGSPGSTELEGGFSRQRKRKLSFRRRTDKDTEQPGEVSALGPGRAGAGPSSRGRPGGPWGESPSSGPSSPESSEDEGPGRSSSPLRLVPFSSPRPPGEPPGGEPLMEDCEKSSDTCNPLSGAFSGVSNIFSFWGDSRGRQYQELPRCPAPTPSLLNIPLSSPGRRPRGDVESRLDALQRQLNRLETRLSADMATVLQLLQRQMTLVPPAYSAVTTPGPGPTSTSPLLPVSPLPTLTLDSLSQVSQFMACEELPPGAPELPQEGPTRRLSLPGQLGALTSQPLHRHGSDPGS
KCNK3 inh conf = confirmation of human KCNK3 two-pore domain potassium channel inhibitors. shares compounds with KCNK3 block. CHO-KCNK3 thallium flux, FluxOR fluorescence; 0% buffer, 100% carvedilol maximal block. ratio percent of control, % at 10 µM. actives 99% (n = 2,400);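 active = ratio percent of control, averaged over triplicates, above buffer control mean plus 5 SD, cut at about 64% in these data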;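 also: ratio is the fluorescence rise from min to max over baseline after thallium stimulus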
KCNK3 noninduced = counter-screen for KCNK3 inhibitors: effect in non-induced cells. actives 40% (n = 2,400). non-induced KCNK3 parental cells, FluxOR thallium flux; active compounds read low. thallium flux ratio (lower = more inhibition) at 10 µM. shares compounds with KCNK3 block;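 active = thallium flux ratio, averaged over three wells, more than 5 SD below the buffer control mean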;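 also: host cells are CHO cells without KCNK3 induction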
Each line names hits and unclear results; the compound was inactive in the other large screens (follow-up assays come after a bar, where shown).

COc1cccc(C(=O)COc2cccc(NC(=O)c3ccco3)c2)c1	KCNK3 block -10, KCNK9 inh -7.3 | KCNK3 inh conf 120 | KCNK3 noninduced 0.14
Cc1c(CCOC(=O)CC23CC4CC(CC(C4)C2)C3)sc[n+]1CC(=O)c1ccc(Br)cc1	KCNQ1 block 6, KCNK3 block -10.4 | KCNK3 inh conf 118.7 | KCNK3 noninduced inactive
CN(C(=O)c1cccc(NC(=O)Cc2cccc(NC(=O)C3CCN(C(=O)C4CCCC4)CC3)c2)c1)C1CC1	none (no result: KCNQ1 pot, KCNQ1 block, KCNK9 inh, KCC2 mod, hERG protect)
C=CCc1cccc(/C=N/NC(=O)c2ccccc2OC)c1O	KCNK3 block -9.5, KCNK9 inh -7.7 | KCNK3 inh conf 94 | KCNK3 noninduced inactive
O=C(NNc1ncccc1-n1cccc1)c1ccc(Cl)cc1	none
Cc1ccccc1COC(=O)c1nn(-c2ccccc2)nc1N	none
CCC(=O)c1ccc(OCC(=O)OCC(=O)NCC2CCCO2)cc1 (centres undefined)	none (no result: KCC2 mod)
Cc1ccc(C(=O)COC(=O)CCN2C(=O)C3C4C=CC(C5CC45)C3C2=O)cc1 (centres undefined)	none (no result: KCC2 mod)
Cc1ccc(Nc2nc(-c3ccccc3)cs2)nc1	none (no result: KCC2 mod)
CCOc1ccccc1C(=O)NCC(=O)OCCOc1cccc(Cl)c1	KCNK3 block -10 (no result: KCC2 mod) | KCNK3 inh conf 100 | KCNK3 noninduced inactive
COc1cccc(O)c1CN1CCC(C(=O)Nc2ccc(-c3cccc(C)c3)cc2)CC1	KCNQ1 block 6, KCNK3 block -11 (no result: KCC2 mod) | KCNK3 inh conf 125 | KCNK3 noninduced inactive
NNc1ccc2c(C(F)(F)F)cc(C(F)(F)F)nc2n1	none (no result: KCC2 mod)
Cc1ccn(CCC(=O)Nc2ccc(-c3ccno3)cc2)n1	none (no result: KCC2 mod)
N#Cc1ccccc1S(=O)(=O)N1CCN(C(=O)Cc2coc3cc(O)ccc23)CC1	KCNK3 block -12 (no result: KCNQ1 pot, KCNQ1 block, KCNK9 inh, KCC2 mod, hERG protect) | KCNK3 inh conf inactive | KCNK3 noninduced inactive
O=C(c1cc2c(ccc3ccccc32)o1)N1CCCCC1	KCNK3 block -9.1 (no result: KCC2 mod) | KCNK3 inh conf 84 | KCNK3 noninduced inactive
CN(Cc1cccc([N+](=O)[O-])c1)Cc1cccc2ccccc12	KCNQ1 block 6, KCNK3 block -11.4, KCNK9 inh -6.84 (no result: KCC2 mod) | KCNK3 inh conf 113.7 | KCNK3 noninduced 0.151
CNc1ccccc1C(=O)OCC(=O)N(CCOC)c1c(N)n(CC(C)C)c(=O)[nH]c1=O	none (no result: KCC2 mod)
CC(C)(O)CC[C@@H](O)[C@](C)(O)C1CC[C@@]2(O)C3=CC(=O)[C@]4(O)C[C@@H](O)[C@@H](O)C[C@]4(C)C3CC[C@]12C (some centres undefined)	none (no result: KCNQ1 pot, KCNQ1 block, KCNK9 inh, KCC2 mod, hERG protect)
O=C(COC(=O)CCN=C1NS(=O)(=O)c2ccccc21)NNC(=O)c1ccccc1	none (no result: KCC2 mod)
COc1ccc(C(=O)c2cnc3ccccc3c2-c2ccccc2)cc1	KCNK3 block -9.24 | KCNK3 inh conf 112.0 | KCNK3 noninduced inactive
N#Cc1nc(COc2ccc(Cl)cc2)oc1NCc1ccc2c(c1)OCO2	KCNK3 block -11 (no result: KCC2 mod) | KCNK3 inh conf 138 | KCNK3 noninduced 0.16
COC(=O)c1nn(C)c(=O)[nH]c1=O	none (no result: KCNQ1 pot, KCNQ1 block, KCNK9 inh, KCC2 mod, hERG protect)
CCn1c2ccccc2c2cc(NC(=O)c3ccco3)ccc21	KCNK3 block -9.5 | KCNK3 inh conf 114 | KCNK3 noninduced inactive
O=C(CCc1c[nH]c2ccccc12)OCc1cccc([N+](=O)[O-])c1	KCNK3 block -9.4 (no result: KCC2 mod) | KCNK3 inh conf 83 | KCNK3 noninduced inactive
Cc1ccc(-c2nc(NC(=O)c3cc(C(C)(C)C)nn3C)sc2C)cc1Cl	KCNQ1 block 10, KCNK3 block -9.19 | KCNK3 inh conf 96.3 | KCNK3 noninduced 0.143
CCn1c2ccccc2c2cc(NC(=O)c3cc(OC)cc(OC)c3)ccc21	none
CN(C)c1oc(-c2ccccc2Cl)nc1S(=O)(=O)c1ccccc1	KCNK3 block -9.34 | KCNK3 inh conf 108.0 | KCNK3 noninduced inactive
CC(=O)N1c2ccc(S(=O)(=O)N3CCC(C(=O)N4CCN(c5cc(Cl)ccc5C)CC4)CC3)cc2CC1C (centres undefined)	KCNQ1 block 6, KCNK3 block -9.53 (no result: KCC2 mod) | KCNK3 inh conf 107.7 | KCNK3 noninduced inactive
CN(C(=O)CCCN1C(=O)c2ccccc2C1=O)C1CCCCC1	none (no result: KCNQ1 pot, KCNQ1 block, KCNK9 inh, KCC2 mod, hERG protect)
O=C(COc1cccc(NC(=O)c2cccc([N+](=O)[O-])c2)c1)c1ccc(Br)cc1	KCNK3 block -11 | KCNK3 inh conf 96 | KCNK3 noninduced 0.15
